Screens from PubChem BioAssay.
This is one part of a sample in which hits are shown more often than they occur.
Ecoli WT expand – E. coli BW25113 growth inhibition, expanded screen; OD600 absorbance; growth inhibition, % at 100 µM; actives 0.15% (n = 98,000); AID 710;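 active = growth inhibition above about 50% at one test dose, limit read from the data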;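 note: growth measured after 20 h incubation at 37 °C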
TNAP act DEA – activators of human TNAP at intermediate phosphate acceptor; purified TNAP, CDP-star luminescence, 100 mM DEA, 30 min; stronger effect = higher value; scale: 0 levamisole-inhibited, 1 vehicle-only enzyme; activation factor at 20 µM; 64,000 tested, under 10 active; AID 813;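 active = activation factor of at least 2 at 20 µM, relative to controls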
WNV NS2B-NS3 inh – blocks West Nile virus NS2B-NS3 protease activity. z-score (concentration not given with the values). P06935. AID 577. WNV NS2B-NS3 protease, fluorogenic substrate Ex360/Em465; stronger effect = lower value. actives 0.18% (n = 65,000); in the data active = z-score below about -3
BAP1 inh – inhibitors of human BAP1 deubiquitinase; recombinant BAP1, Ub-AMC hydrolysis fluorescence kinetic; stronger effect = lower value; Q92560; calls only at 20 µM; actives 0.48% (n = 72,000); AID 436;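 active = activity remaining at or below 50% of control, provided the compound also passes the data quality filters; inactive = the rest, including low values that fail the filters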;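 note: 100% = DMSO wells rate and 0% = substrate alone blank rate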
Target sequence (Q92560 whole entry, looked up): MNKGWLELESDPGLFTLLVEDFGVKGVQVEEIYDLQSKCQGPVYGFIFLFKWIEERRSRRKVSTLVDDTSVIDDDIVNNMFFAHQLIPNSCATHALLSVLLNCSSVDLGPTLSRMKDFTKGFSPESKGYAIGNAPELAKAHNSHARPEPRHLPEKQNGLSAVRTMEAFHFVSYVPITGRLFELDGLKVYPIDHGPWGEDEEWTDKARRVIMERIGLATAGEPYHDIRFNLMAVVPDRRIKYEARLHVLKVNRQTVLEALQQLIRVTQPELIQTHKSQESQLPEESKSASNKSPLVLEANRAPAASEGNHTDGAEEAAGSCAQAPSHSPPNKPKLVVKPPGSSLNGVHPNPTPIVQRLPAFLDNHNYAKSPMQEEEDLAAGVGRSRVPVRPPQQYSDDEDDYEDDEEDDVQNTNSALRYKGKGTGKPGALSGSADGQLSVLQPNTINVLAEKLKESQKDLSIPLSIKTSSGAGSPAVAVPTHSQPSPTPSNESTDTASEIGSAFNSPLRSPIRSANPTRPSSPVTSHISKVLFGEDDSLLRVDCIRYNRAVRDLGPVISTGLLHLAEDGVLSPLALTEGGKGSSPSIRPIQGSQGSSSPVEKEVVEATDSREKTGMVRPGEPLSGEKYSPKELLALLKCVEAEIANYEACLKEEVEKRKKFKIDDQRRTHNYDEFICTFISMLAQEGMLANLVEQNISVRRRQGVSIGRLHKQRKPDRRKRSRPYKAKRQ
tolC growth inh – E. coli tolC mutant growth inhibition; E. coli BW25113 tolC mutant growth, OD615; growth inhibition, % at 10 µM (by protocol); actives 2.2% (n = 65,000); AID 573;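 active = growth inhibition at or above a cutoff equal to the mean over every tested compound plus 3 SD, cut at about 60% in these data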;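 note: growth measured after 20 h incubation at 37 °C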
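Test system: E. coli BW25113 ΔtolC::kan bacteria; incubation: 37 °C, 20 h exposure; medium: LB broth supplemented with 50 µg/mL kanamycin; read-out basis: percent growth inhibition; signal: A615 absorbance measurement; compound: 10 µM final, single dose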
Numbers without * were called inactive; i = inactive; x = no result shown.

SMILES	Ecoli WT expand	TNAP act DEA	WNV NS2B-NS3 inh	BAP1 inh	tolC growth inh
COCCCN1C(=O)C(=O)/C(=C(/O)c2ccc(OC)cc2)C1c1cccc(OC)c1 (configuration not stated)	-2.0	0.9	-0.65	i	23.2
NC(N)=N/N=C/c1ccccc1	-9.0	x	x	x	x
CCN(CC(=O)Nc1ccccc1OC)C(=O)C1CC2C=CC1C2 (configuration not stated)	4.0	1	-7.51*	i	5.8
Nc1ncncc1-c1ccc([N+](=O)[O-])cc1	78.0*	x	x	x	x
O=C(CCC1CCCCC1)N1CCN(Cc2ccc3c(c2)OCO3)CC1	14.0	1	-0.28	i	27.1
Cc1cc(N2CCC(C(=O)NC3CCCCC3)CC2)nc(-c2ccccc2)n1	-5.0	1	-4.82*	i	-2.5
CCN(CC)C(=O)c1sc(NC(=O)Cc2cccs2)c(C#N)c1C	-1.0	0.9	-4.36*	i	10.2
COc1ccc(S(=O)(=O)Nc2ccc(S(=O)(=O)N3CCCCC3)cc2)cc1	1.0	0.9	-0.47	i	73.5*
O=C(Nc1cccnc1)Nc1ccc(F)c(Cl)c1	61.0*	0.8	1.37	i	48.8
N#Cc1ccc(CSc2nnc(-c3cccs3)n2-c2ccccc2)cc1	-26.0	0.9	-0.09	i	74.3*
N#Cc1nc(Cc2ccccc2)oc1NCc1cccnc1	x	0.9	0.23	i	6.3
O=S(=O)(Nc1ccc2c(c1)OCCO2)c1ccc2oc3ccccc3c2c1	-7.0	0.9	1.16	x	97.5*
CCOC(=O)Cc1csc(NC(=O)c2ccc(S(=O)(=O)N3CCCCC3)cc2)n1	-1.0	0.9	1.72	x	61.5*
COc1ccc2nc(NC(=O)c3cccc(OCc4c(C)noc4C)c3)sc2c1	-7.0	0.9	-0.13	x	45.2
COc1cccc(-c2nnc(NC(=O)C(C)C)o2)c1	9.0	x	x	x	x
Cc1ccc(-c2cnn(-c3cccc([N+](=O)[O-])c3)c2N)cc1	0.0	x	x	x	x
Cc1ccccc1-c1nnc(SCc2ccccc2F)o1	-9.0	0.9	-0.3	i	64.1*
O=C(OCc1ccc([N+](=O)[O-])cc1)c1ccc(C(=O)OCc2ccc([N+](=O)[O-])cc2)cc1	x	x	x	i	x
CCCCCCc1ccc(-c2ncc(N)cn2)cc1	15.0	0.9	-0.46	i	100.0*
CCC(=O)N1c2ccccc2NC2=C(C(=O)CC(c3ccco3)C2)C1c1ccco1 (configuration not stated)	-1.0	0.9	-0.21	x	5.7
CC1CCN(c2nc3ccccc3nc2C(C#N)S(=O)(=O)c2ccccc2)CC1 (configuration not stated)	x	1	-0.83	x	76.4*
O=S(=O)(Nc1ccc(S(=O)(=O)N2CCCCCC2)cc1)c1cccs1	-3.0	x	x	x	x
S=c1[nH]nc(COc2ccccc2)n1/N=C/C(Cl)=C/c1ccccc1	-10.0	x	x	x	x
O=S(=O)(Nc1ccc2oc(-c3ccccc3)nc2c1)c1ccccc1	-4.0	0.9	0.19	i	100.0*
COc1ccc(S(=O)(=O)Cc2ccc(C(=O)N3CCN(c4ccc(Cl)cc4)CC3)o2)cc1	-18.0	1	-0.5	i	23.3
SMILES	Ecoli WT expand	TNAP act DEA	WNV NS2B-NS3 inh	BAP1 inh	tolC growth inh
Nc1ccc(NC(=O)c2ccco2)cc1	x	x	x	i	x
CCn1c(SCC(=O)OC2CCCCC2)nc2ccccc2c1=O	12.0	0.9	0.97	i	71.6*
COC(=O)c1ccc(CSc2nnc(SCc3ccc(C(=O)OC)o3)s2)o1	-2.0	x	-3.49*	i	-1.3
COc1cc2c(C#N)c(N3CCCCC3)nc(N)c2c(N)n1	-6.0	0.8	1.36	x	-2.3
CCCc1nc2oc3cc(OC)ccc3c(=O)c2c(=O)n1Cc1ccco1	-10.0	0.9	-1.17	i	60.7*
O=C(CSc1ncn(-c2ccccc2)n1)Nc1nc2ccccc2s1	-2.0	0.9	-0.27	i	32.6
Cc1ccc(-n2c(C)cc(C3N=C(N)Nc4nc5ccccc5n43)c2C)c(C)c1 (configuration not stated)	-21.0	1.3	0.36	i	100.0*
CCCn1nnc(NC(=O)COc2ccc(C3CCCCC3)cc2)n1	2.0	0.9	-0.66	i	100.0*
Cc1cccc(N2CC(c3nc4ccccc4n3C)CC2=O)c1C (configuration not stated)	x	1	-0.93	i	100.0*
CCc1cc(C(=O)COc2ccccc2F)c(O)cc1O	18.0	0.9	-1.02	i	100.0*
Cc1ccc(CNC(=O)C(Cc2ccccc2)NS(=O)(=O)c2cccs2)cc1 (configuration not stated)	3.0	x	x	x	x
O=C(Nc1ccc(N2CCN(C(=O)c3ccccc3)CC2)c(Cl)c1)c1ccco1	-9.0	1	1.19	i	17.1
O=C1C2C3C=CC(C3C3=CCCC3)C2C(=O)N1c1cccc([N+](=O)[O-])c1 (configuration not stated)	x	x	x	i	x
CCCC(=O)Nc1ccc(NC(=O)C23CC4CC(CC(C4)C2)C3)cn1	-3.0	0.9	-4.83*	i	22.2
Cc1ccc(SCC(=O)N(Cc2nc(-c3ccccc3)no2)C(C)C)cc1	-4.0	0.9	-0.37	i	73.5*
O=c1c2c(nc3n1CCCS3)-c1ccccc1CC21CCCCC1	x	x	x	i	x
C=CCOC(=O)C1=C(C)Nc2nc3ccccc3n2C1c1ccncc1 (configuration not stated)	-3.0	0.9	-3.09*	i	5.4
Cc1cc(SCC#N)n2nc(C)c(-c3ccccc3)c2n1	26.0	1	-1.28	i	61.4*
COc1ccc2[nH]c3c(=O)n(CCCCC(=O)N4CCC(C(N)=O)CC4)c(=S)[nH]c3c2c1	5.0	0.9	0.00817	i	100.0*
Cc1cccc(Nc2nc(NCc3ccco3)nc(N3CCOCC3)n2)c1	-13.0	0.9	-1.19	i	61.9*
CCn1cc(C(=O)O)c(=O)c2ccc(Cc3ccccc3)nc21	x	x	x	i	x
COc1nc(N(c2ccccc2)c2ccccc2)nc(-n2ccnc2)n1	25.0	1	0.68	i	94.5*
CCCNC(=O)c1cn(CC)c2cc(N3CCN(C)CC3)c(F)cc2c1=O	100.0*	x	x	x	x
COc1ccc(/C(O)=C2\C(=O)C(=O)N(c3cccc(C(=O)O)c3)C2c2ccccc2)cc1 (configuration not stated)	x	x	x	i	x
COC(=O)c1cc(CSc2nc3ccc(C)cc3[nH]2)oc1C	x	1	-0.13	x	73.2*
CN(C)S(=O)(=O)c1cc([N+](=O)[O-])ccc1N1CCc2ccccc2C1	x	x	x	i	x
